# Data taken from article PMC8416640 (Biochemistry and Biophysics Reports, 2021).
# Columns and labels:
# ccT2R200-1 = ccT2R200-1 (Cyprinus carpio, UniProt A0A2Z6FB23); format: cell-based, common carp (Cyprinus carpio); conditions: for response of ccT2R200-1 in screening of bitter compounds: single screening concentration per compound, vs control buffer
# ccT2R200-2 = ccT2R200-2 (Cyprinus carpio, UniProt A0A2Z6FB19); format: cell-based, common carp (Cyprinus carpio); conditions: for response of ccT2R200-2 in screening of bitter compounds: single screening concentration per compound, vs control buffer
# ccT2R201 = ccT2R201 (Cyprinus carpio, UniProt A0A2Z6FB59); format: cell-based, common carp (Cyprinus carpio); conditions: for response of ccT2R201 in screening of bitter compounds: single screening concentration per compound, vs control buffer
# How it was run: (§1)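 Transient co-transfection of HEK293T cells with a pEAK10 vector carrying the carp receptor (cloned from lip cDNA or head genomic DNA) with an N-terminal sst tag (first 45 residues of rat somatostatin receptor 3), human Gα16gust44 and mt-apoclytin-II. Cells were exposed to each bitter test compound at one fixed screening concentration. Luminescence was read as area under the curve in RLU. More than three independent experiments were run in duplicate or triplicate, with paired t-tests.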
# ccT2R203-1 = format: cell-based, common carp (Cyprinus carpio); conditions: for response of ccT2R203-1 in screening of bitter compounds: single screening concentration per compound, vs control buffer
# ccT2R202-1 = format: cell-based, common carp (Cyprinus carpio); conditions: single screening concentration per compound, vs control buffer
# How it was run: as §1
# drT2R4 = conditions: zebrafish receptor; cited from earlier work
# ccT2R202-2 = format: cell-based, common carp (Cyprinus carpio); conditions: single screening concentration per compound, vs control buffer
# How it was run: as §1
# drT2R3a = conditions: approximate, one range for four receptors; cited from earlier work
# drT2R1 = conditions: drT2R1, approximate, one range for four receptors; cited from earlier work
# mfT2R1 = conditions: mfT2R1, approximate, one range for four receptors; cited from earlier work
# lcT2R01 = conditions: lcT2R01, approximate, one range for four receptors; cited from earlier work
# ccT2R201, sequence (A0A2Z6FB59 1-327): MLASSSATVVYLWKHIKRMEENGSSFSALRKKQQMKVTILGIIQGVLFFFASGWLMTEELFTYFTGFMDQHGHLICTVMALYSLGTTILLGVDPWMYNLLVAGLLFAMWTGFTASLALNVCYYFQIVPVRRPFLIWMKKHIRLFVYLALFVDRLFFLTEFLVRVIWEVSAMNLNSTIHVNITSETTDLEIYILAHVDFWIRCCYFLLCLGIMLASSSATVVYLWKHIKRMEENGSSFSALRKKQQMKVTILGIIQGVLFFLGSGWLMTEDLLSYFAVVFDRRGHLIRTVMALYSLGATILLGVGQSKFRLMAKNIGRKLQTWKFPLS
# ccT2R200-2, sequence (A0A2Z6FB19 1-321): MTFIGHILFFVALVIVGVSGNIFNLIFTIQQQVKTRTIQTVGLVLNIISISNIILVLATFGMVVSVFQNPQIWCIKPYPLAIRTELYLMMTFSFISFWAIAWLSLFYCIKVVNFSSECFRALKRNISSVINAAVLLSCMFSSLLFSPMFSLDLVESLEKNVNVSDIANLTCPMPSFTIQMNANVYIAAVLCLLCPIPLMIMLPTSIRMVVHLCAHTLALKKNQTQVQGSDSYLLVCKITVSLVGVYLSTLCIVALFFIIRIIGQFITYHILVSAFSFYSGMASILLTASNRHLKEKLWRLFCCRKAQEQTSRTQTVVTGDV
# ccT2R200-1, sequence (A0A2Z6FB23 1-321): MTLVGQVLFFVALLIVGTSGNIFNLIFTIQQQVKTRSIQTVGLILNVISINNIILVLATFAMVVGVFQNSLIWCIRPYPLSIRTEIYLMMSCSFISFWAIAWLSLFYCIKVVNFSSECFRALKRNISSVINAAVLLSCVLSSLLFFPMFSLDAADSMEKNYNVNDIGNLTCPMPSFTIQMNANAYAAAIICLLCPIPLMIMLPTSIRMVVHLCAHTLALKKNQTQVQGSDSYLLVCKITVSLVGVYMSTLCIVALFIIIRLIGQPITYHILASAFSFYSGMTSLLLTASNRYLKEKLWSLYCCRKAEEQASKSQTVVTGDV
Compound,response of ccT2R200-1 in screening of bitter compounds (ccT2R200-1),response of ccT2R201 in screening of bitter compounds (ccT2R201),response of ccT2R203-1 in screening of bitter compounds (ccT2R203-1),also measured
CCCc1cc(=O)[nH]c(=S)[nH]1 [PROP],weakly responded,strongly activated,strongly activated,response of ccT2R200-2 in screening of bitter compounds (ccT2R200-2): strongly activated
CN(C)C=S [dimethyl-thioformamide],weakly responded,–,weakly responded,–
CNC(N)=S [methylthiourea],–,–,weakly responded,–
OCc1ccccc1O[C@@H]1O[C@H](CO)[C@@H](O)[C@H](O)[C@H]1O [D-(−)-salicin],–,weakly responded,–,–
amarogentin,strongly activated,strongly activated,–,–
O=C1C[C@@H]2OCC=C3CN4CC[C@]56c7ccccc7N1[C@H]5[C@H]2[C@H]3C[C@H]46 [strychinine],weakly responded,–,–,response of ccT2R202-1 in screening of bitter compounds (ccT2R202-1): weakly activated
O=C(O)c1cc(=O)c2c(OCC(O)COc3cccc4oc(C(=O)O)cc(=O)c34)cccc2o1 [cromolyne],weakly responded,–,–,–
C=C(C)[C@@H]1[C@H]2OC(=O)[C@@H]1[C@]1(O)C[C@H]3O[C@]34C(=O)O[C@H]2[C@]14C [picrotoxinin],strongly activated,–,strongly activated,"EC50 (ccT2R200-1): 510 ± 26 µM; response of ccT2R200-2 in screening of bitter compounds (ccT2R200-2): strongly activated; EC50 (ccT2R203-1; ccT2R203-1, dose-response with seven concentrations, HEK293T, luminescence AUC): 425 ± 99 µM; response of drT2R4 (drT2R4): does not respond"
C=C1CC[C@@H]2[C@](C)(CO)[C@H](O)CC[C@@]2(C)[C@@H]1C/C=C1/C(=O)OC[C@H]1O [andrographolide],strongly activated,–,weakly responded,EC50 (ccT2R200-1): 182 ± 7 µM; EC50 (ccT2R200-2): 335 ± 38 µM; response of ccT2R200-2 in screening of bitter compounds (ccT2R200-2): strongly activated; response of ccT2R202-2 in screening of bitter compounds (ccT2R202-2): weakly activated
O=C(N[C@H](CO)[C@H](O)c1ccc([N+](=O)[O-])cc1)C(Cl)Cl [chloramphenicol],–,weakly responded,–,–
CC1=C[C@H]2[C@H]3[C@H](C(C)=C4[C@H]5OC(=O)[C@@H](C)[C@@H]5CC[C@](C)(O)[C@@H]43)[C@@]13[C@@H]2[C@@](C)(O)CC[C@H]1[C@H](C)C(=O)O[C@@H]13 [absinthin],weakly responded,–,weakly responded,response of ccT2R200-2 in screening of bitter compounds (ccT2R200-2): weakly responded
CC[N+](CC)(CC(=O)Nc1c(C)cccc1C)Cc1ccccc1 [denatonium benzoate],–,weakly responded,–,EC50 (ccT2R201): 44 ± 5 µM; EC50 (drT2R3a): 300 to 3000 µM; EC50 (drT2R1): 300 to 3000 µM; EC50 (mfT2R1): 300 to 3000 µM; EC50 (lcT2R01): 300 to 3000 µM
CC(C)[C@]12CC(=O)[C@H](C)[C@H]1C2 [α-thujon],weakly responded,–,–,–
COc1cc2c(c(OC)c1OC)-c1ccc(OC)c(=O)cc1[C@@H](NC(C)=O)CC2 [colchicine],–,weakly responded,–,–
